{"source": "paper PMC3800034", "about": "(Journal of medicinal chemistry, 2013)", "key": {"neutrophil migration": {"tested_on": "neutrophil migration", "details": "cited from earlier work"}, "OXE receptor [1]": {"tested_on": "OXE receptor", "details": "cited from earlier work"}, "OXE receptor [2]": {"target": "OXE receptor (Homo sapiens, UniProt Q8TDS5)", "sequence (Q8TDS5 whole entry)": "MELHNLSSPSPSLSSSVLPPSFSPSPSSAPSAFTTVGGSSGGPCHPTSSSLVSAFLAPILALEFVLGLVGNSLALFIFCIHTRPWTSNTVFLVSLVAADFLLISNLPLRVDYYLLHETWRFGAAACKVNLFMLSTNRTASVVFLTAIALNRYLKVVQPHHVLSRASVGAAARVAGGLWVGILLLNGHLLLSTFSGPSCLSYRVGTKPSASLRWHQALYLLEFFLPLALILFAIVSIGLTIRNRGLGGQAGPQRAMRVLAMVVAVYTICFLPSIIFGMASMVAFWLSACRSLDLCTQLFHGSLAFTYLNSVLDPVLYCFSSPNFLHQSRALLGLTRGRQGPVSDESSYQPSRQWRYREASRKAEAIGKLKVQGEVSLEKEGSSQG", "type": "cell-based"}, "[3]": {"tested_on": "response of neutrophils to LTB4", "experiment": "LTB4-induced calcium mobilization in human neutrophils", "type": "cell-based", "details": "compound 10 µM, LTB4 10 nM", "method_in_brief": "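Neutrophils from whole blood of healthy human donors, suspended in phosphate-buffered saline, loaded with indo-1, and moved to a cuvette with CaCl₂ (1.8 mM) and MgCl₂ (1 mM) 5 min before the run. Fluorescence was read at 37 °C in a spectrofluorimeter. After a stable baseline, vehicle or test compound was added, then LTB4 (10 nM) 2 min later. Digitonin followed to give maximal response.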"}}, "note": "“Also recorded” adds a separate entry of the source."}
{"compound": "CCCCC/C=C\\C[C@H](O)/C=C/C=C\\C=C\\C(=O)CCCC(=O)O", "note": "[5-oxo-12S-HETE 6, 5-oxo-12S-HETE]", "values": [{"measurement": "effect on 5-oxo-ETE-induced neutrophil migration", "setting": "neutrophil migration", "result": "inhibited"}, {"measurement": "effect on intracellular Ca++ levels in neutrophils", "setting": "OXE receptor [1]; compound alone", "result": "virtually no effect"}, {"measurement": "block of 5-oxo-ETE-induced Ca++ mobilization", "setting": "OXE receptor [1]; neutrophils", "result": "low µmolar range"}]}
{"compound": "O=C(O)CCCC(=O)n1ccc2ccccc21", "note": "[Compound 10, 5-(1H-indol-1-yl)-5-oxopentanoic acid]", "values": [{"measurement": "mobilization of intracellular calcium by the compound alone (agonist activity)", "setting": "OXE receptor [2]; compound 30 µM added to neutrophils", "result": "neither mobilized intracellular calcium"}, {"measurement": "effect on the response to 5-oxo-ETE (antagonist activity)", "setting": "OXE receptor [2]; compound 30 µM, 5-oxo-ETE 10 nM added 2 min later", "result": "nor altered the response to 5-oxo-ETE; also recorded: does not affect calcium mobilization"}]}
{"compound": "CCCCCCc1cc2ccccc2n1C(=O)CCCC(=O)O", "note": "[Compound 26, 5-(2-Hexyl-1H-indol-1-yl)-5-oxo-valeric acid]", "values": [{"measurement": "effect on the response of neutrophils to LTB4", "setting": "[3]", "result": "virtually no effect"}, {"measurement": "inhibition of the effect of 5-oxo-ETE", "setting": "OXE receptor [2]; compound 1 µM, 5-oxo-ETE 10 nM", "result": "substantially inhibited"}, {"measurement": "inhibition of the response to 5-oxo-ETE", "setting": "OXE receptor [2]; compound 10 µM, 5-oxo-ETE 10 nM", "result": "completely inhibiting"}]}
{"compound": "CCCCCCc1cc2ccc(Cl)cc2n1C(=O)CCCC(=O)O", "note": "[Compound 39, 5-(6-Chloro-2-hexyl-1H-indol-1-yl)-5-oxo-valeric acid]", "values": [{"measurement": "IC50", "setting": "OXE receptor [2]", "result": "400 ± 30", "unit": "nM"}, {"measurement": "increase in potency compared with non-chlorinated compound 26", "setting": "OXE receptor [2]; 5-oxo-ETE-induced calcium mobilization, IC50 ratio", "result": "about 4 fold"}]}
